Source: PubChem BioAssay (Broad Institute)
Hits are enriched below; roughly 2.2% of the tested compounds scored in any of these assays.
FGF22 binding-1: binders of recombinant human FGF22 by thermal shift | 340,000 compounds, 1.5% hits | Q9HCT0 | SYPRO orange fluorescence; percent of sucrose octasulfate shift, DMSO zero | activity (Tm shift, normalised), % at 9.99 µM;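 active = mean Tm shift, scaled 0 neutral to 100 positive control, at about 1.3% or above, every replicate too, limit read from the data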
Target sequence (Q9HCT0 whole entry, looked up): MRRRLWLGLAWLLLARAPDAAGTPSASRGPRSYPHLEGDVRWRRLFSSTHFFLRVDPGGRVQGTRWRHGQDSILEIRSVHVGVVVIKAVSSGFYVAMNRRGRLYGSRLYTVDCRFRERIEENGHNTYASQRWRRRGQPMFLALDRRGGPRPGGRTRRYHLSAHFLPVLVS
F508del corr: correctors of CFTR F508del function in bronchial epithelial cells. CFBE cells, YFP halide quenching; stimulated with forskolin plus potentiator P3; % fluorescence drop versus neutral controls. activity (quench increase), % at 7.58 µM. 350,000 compounds, 0.36% hits. AID 720511;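 active = mean added fluorescence quench of at least 8% versus neutral control, with both replicates also reaching 8%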;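 note: cells transiently co-express mutant CFTR-F508del with the halide-sensitive YFP; corrector assay measuring rescue of mutant channel to the surface after 24 h compound exposure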
dFosB activator: enhances mouse delta FosB homodimer DNA binding; 340,000 compounds, 0.99% hits; P13346; activation, % at 25 µM; AID 493131; purified delta FosB, TAMRA-CDK5 oligo fluorescence polarization; percent of positive-control signal above neutral wells;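 active = mean activation above about 17%, with every replicate also reaching it, limit read from the data, passing the limit was not always enough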
Target sequence (P13346 whole entry, looked up): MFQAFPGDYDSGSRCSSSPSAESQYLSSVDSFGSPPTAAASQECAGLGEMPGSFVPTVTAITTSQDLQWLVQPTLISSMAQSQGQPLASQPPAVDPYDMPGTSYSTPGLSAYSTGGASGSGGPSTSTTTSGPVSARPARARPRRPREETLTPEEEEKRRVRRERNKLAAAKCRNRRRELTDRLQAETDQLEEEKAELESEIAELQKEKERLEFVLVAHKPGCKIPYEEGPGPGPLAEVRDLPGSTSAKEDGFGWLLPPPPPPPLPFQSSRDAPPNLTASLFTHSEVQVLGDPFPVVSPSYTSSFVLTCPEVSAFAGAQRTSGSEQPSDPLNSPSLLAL
S100A4 MyoIIA: S100A4-myosin IIA interaction inhibition; S100A4/TAMRA-MyoIIA peptide fluorescence polarization; P26447; 360,000 compounds, 0.14% hits; inhibition, % at 10.7 µM;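 active = mean inhibition of at least 70% across replicates, with every replicate also reaching that level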
Target sequence (P26447 whole entry, looked up): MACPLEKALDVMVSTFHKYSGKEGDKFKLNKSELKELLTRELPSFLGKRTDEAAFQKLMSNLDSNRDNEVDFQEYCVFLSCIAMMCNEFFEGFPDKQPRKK
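Material: S100A4 monomer (human). Medium: Calcium-containing HEPES buffer, pH 7.2. Probe or stimulus: labelled myosin peptide probe, 5 nM. Compound dosing: one concentration per compound. Timing: polarization read 5 min after assay mix addition, stable 5–60 min. Benchmarks: DMSO as neutral control, TFP as positive control.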
FGF22 binding-2: binds human FGF22 shifting its melting temperature; shares compounds with FGF22 binding-1; recombinant FGF22 thermal shift, SYPRO orange fluorescence; thermal shift activity, °C (ΔTm) at 38 µM; 1,000 compounds, 2% hits; AID 720646;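 active = fitted rise in melting shift crosses a set limit at or below the top valid dose tested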
SYPRO no-protein: counter-screen for FGF22 binders: compound-only thermal shift, no protein. shares compounds with FGF22 binding-1. compound-only SYPRO orange thermal shift counter-screen. AC50, µM (highest dose often 38 µM). 1,000 compounds, 2% hits;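 active = rising signal whose fitted curve reaches the 0.54 level within the top valid dose, showing a melting point, actives reach about 13 µM in these data; inactive = the rest, including activity in the opposite direction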; note: value is where the raw curve crosses a fixed level and not half-maximal
Active calls of the source: *; i = inactive; . = not tested or not shown; ! = a repeat was not active; [ ] = dose if it differs, or a comment.

SMILES | FGF22 binding-1 | F508del corr | dFosB activator | S100A4 MyoIIA | FGF22 binding-2 | SYPRO no-protein
CCC(=O)N1[C@H](CO)[C@@H](c2ccccc2)[C@H]1CN(C)C(=O)CN1CCOCC1 | 1.6* | 1.2 | . | 0.8 | -0.027 | i
CO[C@H]1CN(C)C(=O)c2ccc(NS(=O)(=O)CC(F)(F)F)cc2OC[C@@H](C)N(C(=O)c2ccc3c(c2)OCO3)C[C@@H]1C | . | -0.7 | . | -23.9 | . | .
Cc1ccc(S(=O)(=O)Nc2cccc(S(=O)(=O)Nc3ccccc3C(=O)O)c2)c(C)c1 | 1.4* | -2.5 | -7.8 | -6.0 | -0.06 | i
COc1ccc(C(=O)N2CCOC2CNC(=O)C(=O)NCc2ccc3c(c2)OCO3)cc1 (configuration not stated) | 0.0 | 0.4 | 0.1 | -1.9 | . | .
CC(C)NC(=O)Nc1ccc2c(c1)C(=O)N([C@@H](C)CO)C[C@@H](C)[C@@H](CN(C)C(=O)Nc1ccccc1)OCCCC[C@@H](C)O2 | 28.0* | -2.9 | . | 4.1 | 0.167 | i
CCCN1C[C@H](C)[C@H](OC)CN(C)C(=O)c2cc(NC(=O)c3cnccn3)ccc2OC[C@@H]1C | 1.4* | -2.6 | . | -0.6 | 0.099 | i
COC(=O)C(C)Oc1cc(OC(C)C(=O)OC)c2c(C)c(Cl)c(=O)oc2c1 (configuration not stated) | 1.6* | 1.7 | -21.5 | 6.4 | . | i
CO[C@@H]1CN(C)C(=O)c2cc(NC(=O)C3CCCC3)ccc2OC[C@H](C)N(CCC(F)(F)F)C[C@H]1C | 9.3* | 3.0 | . | -2.1 | 0.147 | i
O=C(Nc1ccc(F)cc1)c1ccc(CSc2ccccc2)o1 | 0.2 | -4.5 | -16.3 | -3.4 | . | .
NC(=NCCc1c[nH]c2ccccc12)NS(=O)(=O)c1ccc(F)cc1 | 2.7* | . | -7.7 | 1.7 | 0.088 | i
CCOC(=O)c1ccc(S(=O)(=O)Nc2cc(C(=O)O)ccc2Cl)cc1 | 2.2* | -0.8 | -9.0 | 16.0 | 0.053 | i
CCOC(=O)[C@]12CCCC=C1N(Cc1ccccc1)C(=O)[C@H](CC(=O)NCC1CCCCC1)C2 | 2.2* | -1.7 | . | -0.3 | -0.08 | i
Cc1cccc(OCCC(=O)NNC(=O)Cn2nc(C)cc2C)c1 | 0.1 | 3.0 | 1.6 | 2.3 | . | .
CCC(=O)N1[C@@H](CO)[C@@H]2c3ccccc3N(S(=O)(=O)c3ccc(F)cc3)C[C@@H]21 | 1.4* | 3.9 | . | 17.8 | 0.207 | i
CCOC(=O)N1CCN(C(=O)CCCCCn2c(=S)[nH]c3ccsc3c2=O)CC1 | 1.4* | -2.5 | -14.4 | 2.2 | -0.141 | i
CO[C@H]1CN(C)C(=O)c2cc(NC(=O)CC(F)(F)F)ccc2OC[C@@H](C)N(C(C)=O)C[C@H]1C | 22.9* | -0.7 | . | -23.1 | 0.119[42 µM] | i
CCC(=O)N(C)C[C@H]1Oc2cc(C3=CCCC3)ccc2S(=O)(=O)N([C@@H](C)CO)C[C@H]1C | 0.6 | -1.2 | . | -5.8 | . | .
Cc1cc2c(cc1C)C(c1ccccc1F)CC(=O)N2 (configuration not stated) | -0.1 | 0.7 | 4.3 | -5.0 | . | .
COc1cccc(NC(=O)CN2CCN(S(=O)(=O)c3ccc(F)cc3)CC2)c1 | 28.4* | 0.1 | -3.2 | -1.1 | 0.208 | i
C[C@H]1CN([C@@H](C)CO)S(=O)(=O)c2ccc(C#Cc3ccccc3F)cc2O[C@@H]1CN(C)C(=O)Cc1cccnc1 | 8.3* | -3.7 | . | 2.4 | 0.111[42 µM] | i
CC1CC(C(F)(F)F)n2nc(C(=O)O)cc2N1 (configuration not stated) | . | . | -4.0 | 4.1 | . | .
Cn1ncc2c(Nc3ccc(O)cc3)nc(Cl)nc21 | 26.4* | 0.5 | -5.5 | 2.7 | -0.002 | i
C[C@H](CO)N1C[C@H](C)[C@H](CN(C)S(C)(=O)=O)Oc2cc(C#CC3CC3)ccc2S1(=O)=O | -0.1 | -0.8 | . | -3.7 | . | .
O=C(C1CCOCC1)N1CC2(C1)[C@@H](c1ccccc1)[C@@H](CO)N2Cc1ccccc1F | 1.5* | 2.4 | . | 7.9 | 0.019 | i
C[C@@H]1CN([C@@H](C)CO)C(=O)c2cc(Br)cnc2O[C@H]1CN(C)C(=O)C1CC1 | 2.4*! | 1.5 | . | -3.4 | 0.093 | i
SMILES | FGF22 binding-1 | F508del corr | dFosB activator | S100A4 MyoIIA | FGF22 binding-2 | SYPRO no-protein
C/C(=N\NC(=S)Nc1ccc(F)cc1)c1ccc2c(c1)OCCO2 | 0.0 | 1.5 | -8.1 | 0.5 | . | .
COCCNc1nnc(SCC(=O)NC(=O)c2ccccc2OC)s1 | 0.0 | -1.2 | -0.4 | -0.4 | . | .
Cc1cccc(NC(=O)CN2C(=O)N/C(=C/c3cc(C)n(-c4ccncc4)c3C)C2=O)c1 | -0.1 | . | 8.7 | -1.9 | . | .
C[C@@H]1CN([C@@H](C)CO)C(=O)c2cc(NC(=O)Nc3ccc4c(c3)OCO4)ccc2O[C@@H]1CN(C)Cc1ccc(-c2ccccc2)cc1 | -0.2 | 2.8 | . | 3.0 | . | .
CO[C@H]1CN(C)C(=O)c2cc(NC(=O)c3cccc(F)c3)ccc2OC[C@H](C)NC[C@@H]1C | 2.0* | 1.4 | . | -1.9 | 0.095 | i
Cc1cccc(CCNC(=O)CCNC(=O)Cn2ccc3ccccc3c2=O)c1 | . | . | 4.6 | . | . | .
CO[C@@H]1CN(C)C(=O)c2cc(NS(C)(=O)=O)ccc2OC[C@H](C)N(C(=O)NC(C)C)C[C@H]1C | . | 2.9 | . | . | . | .
CCCNC(=O)Nc1ccc2c(c1)C(=O)N(C)C[C@H](OC)[C@@H](C)CN(C(=O)c1ccccc1F)[C@H](C)CO2 | 1.7* | -1.4 | . | 4.3 | 0.056 | i
CO[C@H]1CN(C)C(=O)c2ccc(NS(=O)(=O)c3ccc(Cl)cc3)cc2OC[C@@H](C)N(C(=O)NC(C)C)C[C@H]1C | 36.4* | 1.2 | . | 4.7 | -0.001[42 µM] | i
COc1ccc(S(=O)(=O)Nc2ccc3c(c2)C(=O)N([C@@H](C)CO)C[C@@H](C)[C@@H](CN(C)C)OCCCC[C@@H](C)O3)cc1 | 2.1* | -2.5 | . | -3.3 | 0.075[42 µM] | i
CN(C)C(/C=C/Nc1ccc(C#N)cc1)=C(C#N)C#N | . | . | -0.7 | . | . | .
Cn1ccnc1Sc1ccc(C=O)cc1[N+](=O)[O-] | 0.8 | 2.8 | 3.6 | -2.0 | . | .
Cc1ccc(-c2csc(NC(=O)CN3C(=O)CCC3=O)n2)cc1 | 0.4 | -2.3 | -3.8 | 5.3 | . | .
N#Cc1nc(Nc2cc(F)cc(F)c2)c2ncn(CC(F)F)c2n1 | 0.1 | 0.6 | -11.7 | 0.7 | . | .
CCCNC(=O)N[C@@H]1CC[C@@H](CCn2cc(-c3cccc(F)c3)nn2)O[C@@H]1CO | 0.0 | 0.8 | . | 16.2 | . | .
Fc1ccccc1Nc1n[nH]c(=S)s1 | 1.6* | . | -3.1 | -16.9 | -0.106 | i
CN1C(=O)[C@@H]2[C@@H](CC(COc3ccccc3)=C3[C@@H](c4ccccc4)OB(O)C[C@@H]32)C1=O | 0.1 | -2.2 | . | -19.3 | . | .
